Laboratory results published in ChEMBL document CHEMBL1134466 (J Med Chem, 2001).

Columns and labels:
Mus musculus [1] = assay: Antitumor activity against B16 murine melanoma at a dose of 7.5 mg/kg (ip) measured as percent weight change on day 8; type: functional
How it was run: (§1)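 Female B6D2F1 mice given 0.2 mL fresh B16 tumor brei ip (day 0), from sc-grown B16 in the same strain. Randomized 10/group and dosed ip on days 1-5 in 0.2 mL 1:2:7 Cremophor:ethanol:saline, freshly made. Mice monitored daily and weighed twice weekly; weight change taken on day 8. T/C = 100% × MST treated/control. 60-day survivors counted as long-term and excluded from MST.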

Mus musculus [2] = assay: Antitumor activity in MX-1 Xenograft Model at a dose of 50 mg/kg (ip) measured as percent weight change on day 8; type: functional
How it was run: (§2)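 Nude mice implanted sc by trocar in right foreflank with 1-2 mm3 MX-1 fragments. At ca. 5 × 5 mm (~10 days), pair-matched into groups of 10. Dosed ip days 1-5 in 0.2 mL 1:2:7 Cremophor:ethanol:saline. Weights and caliper measurements taken twice weekly; weight change on day 8. GI = 100% × (1 − tumor weight treated/control). Partial shrinkage = final tumor weight below day-1 weight; complete = tumor gone.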

Mus musculus [3] = assay: Antitumor activity against B16 murine melanoma at a dose of 50 mg/kg (ip) measured as 60-day survivors (% LTS); type: functional; how it was run: as §1
Mus musculus [4] = assay: Antitumor activity against B16 murine melanoma at a dose of 7.5 mg/kg (ip) measured as 60-day survivors (% LTS); type: functional; how it was run: as §1
Mus musculus [5] = assay: Antitumor activity against B16 murine melanoma at a dose of 7.5 mg/kg (ip) measured as increased life span (% T/C); type: functional; how it was run: as §1
Mus musculus [6] = assay: Antitumor activity in MX-1 Xenograft Model at a dose of 25 mg/kg (ip) measured as number of mice with partial tumor regression; type: functional; how it was run: as §2
Mus musculus [7] = assay: (§3) Toxicity to bone marrow granulocyte/macrophage progenitors per femur at a dose of 200 mg/kg (ip); type: organism-based; set-up: dose 200 mg/kg; settings: in vivo
How it was run: (§4)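 Male B6D2F1 mice (5/group) given drug or vehicle ip, single dose or daily ×5. Femoral marrow harvested 24 h after the last dose and plated at 2 × 10^4 viable nucleated cells/mL in methylcellulose (0.8%) medium with 20% FBS and 10% pokeweed mitogen-stimulated spleen-conditioned medium. Cultured 7 days at 37 °C, 5% CO2; colonies >50 cells counted. Mean colonies given as % of control per femur, mean ± SEM.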

Mus musculus [8] = assay: (§5) Toxicity to bone marrow granulocyte/macrophage progenitors per femur at a dose of 150 mg/kg (ip); type: organism-based; set-up: dose 150 mg/kg; settings: in vivo; how it was run: as §4
Mus musculus [9] = assay: Antitumor activity against B16 murine melanoma at a dose of 50 mg/kg (ip) measured as increased life span (% T/C); type: functional; how it was run: as §1
Mus musculus [10] = assay: Antitumor activity in MX-1 Xenograft Model at a dose of 25 mg/kg (ip) measured as number of mice with complete tumor regression; type: functional; how it was run: as §2
Mus musculus [11] = assay: Antitumor activity in MX-1 Xenograft Model at a dose of 25 mg/kg (ip) measured as percent growth inhibition; type: functional; settings: read-out: GI; how it was run: as §2
Mus musculus [12] = assay: Antitumor activity against B16 murine melanoma at a dose of 50 mg/kg (ip) measured as percent weight change on day 8; type: functional; how it was run: as §1
Mus musculus [13] = assay: Antitumor activity in MX-1 Xenograft Model at a dose of 50 mg/kg (ip) measured as number of mice with complete tumor regression; type: functional; how it was run: as §2
Mus musculus [14] = assay: Antitumor activity in MX-1 Xenograft Model at a dose of 50 mg/kg (ip) measured as number of mice with partial tumor regression; type: functional; how it was run: as §2
Mus musculus [15] = assay: as §5; type: functional; how it was run: as §4
Mus musculus [16] = assay: Toxicity to bone marrow granulocyte/macrophage progenitors per femur at a dose of 100 mg/kg (ip); type: functional; how it was run: as §4
Mus musculus [17] = assay: Toxicity to bone marrow granulocyte/macrophage progenitors per femur at a dose of 50 mg/kg (ip); type: functional; how it was run: as §4
Mus musculus [18] = assay: Antitumor activity in MX-1 Xenograft Model at a dose of 50 mg/kg (ip) measured as percent growth inhibition; type: functional; settings: read-out: GI; how it was run: as §2
Mus musculus [19] = assay: Antitumor activity against B16 murine melanoma at a dose of 5 mg/kg (ip) measured as increased life span (% T/C); type: functional; how it was run: as §1
Mus musculus [20] = assay: Antitumor activity against B16 murine melanoma at a dose of 5 mg/kg (ip) measured as 60-day survivors (% LTS); type: functional; how it was run: as §1
Mus musculus [21] = assay: Antitumor activity against B16 murine melanoma at a dose of 100 mg/kg (ip) measured as 60-day survivors (% LTS); type: functional; how it was run: as §1
Mus musculus [22] = assay: Antitumor activity against B16 murine melanoma at a dose of 100 mg/kg (ip) measured as increased life span (% T/C); type: functional; how it was run: as §1
Mus musculus [23] = assay: as §3; type: functional; how it was run: as §4
Mus musculus [24] = assay: Antitumor activity against B16 murine melanoma at a dose of 100 mg/kg (ip) measured as percent weight change on day 8; type: functional; how it was run: as §1

## O=[N+]([O-])c1ccc(COP(=O)(N(CCCl)CCCl)N(CCCl)CCCl)s1
Mus musculus [1]
  Weight change: 10%
Mus musculus [2]
  Weight change: 1%
Mus musculus [3]
  LTS: 0%
Mus musculus [4]
  LTS: 20%
Mus musculus [5]
  T/C: 248%
Mus musculus [6]
  No. partial: 10
Mus musculus [7]
  Control: 81%
Mus musculus [8]
  Control: 106%
Mus musculus [9]
  T/C: 166%
Mus musculus [10]
  No. total: 0
Mus musculus [11]
  inhibition in vivo at 25 mg/kg: > 99%
Mus musculus [12]
  Weight change: 8%

## O=[N+]([O-])c1ccc(COP(=O)(N(CCBr)CCBr)N(CCBr)CCBr)o1
Mus musculus [13]
  No. total: 4
Mus musculus [2]
  Weight change: 11%
Mus musculus [3]
  LTS: 0%
Mus musculus [14]
  No. partial: 6
Mus musculus [15]
  Control: 23%
Mus musculus [16]
  Control: 32%
Mus musculus [17]
  Control: 102%
Mus musculus [9]
  T/C: 202%
Mus musculus [18]
  inhibition in vivo at 50 mg/kg: > 99%
Mus musculus [12]
  Weight change: 11%

## O=[N+]([O-])c1ccc(COP(=O)(N(CCBr)CCBr)N(CCBr)CCBr)s1
Mus musculus [19]
  T/C: 185%
Mus musculus [16]
  Control: 64%
Mus musculus [20]
  LTS: 0%
Mus musculus [17]
  Control: 93%
Mus musculus [12]
  Weight change: 10%

## O=[N+]([O-])c1ccc(COP(=O)(N(CCCl)CCCl)N(CCCl)CCCl)o1
Mus musculus [13]
  No. total: 0
Mus musculus [21]
  LTS: 10%
Mus musculus [2]
  Weight change: 2%
Mus musculus [14]
  No. partial: 7
Mus musculus [15]
  Control: 104%
Mus musculus [22]
  T/C: 172%
Mus musculus [16]
  Control: 100%
Mus musculus [23]
  Control: 26%
Mus musculus [18]
  inhibition in vivo at 50 mg/kg: 99%
Mus musculus [24]
  Weight change: 6%
